Measured values of several laboratories.
Protocols differ between the studies behind these lines.
Effect on: cell growth or viability

CCCCCCn1c(-c2cccc(Cl)c2)n[nH]c1=S
viability (HepG2; resazurin; 100 µM; 24 h): 75%

COc1cc2c(cc1OCc1ccccc1F)C1Cc3c(n(CO)c4ccccc34)CN1CC2 (stereo not drawn)
viability (HepG2; 20 µM; 24 h): 83.6%

CCOP(=O)(OCC)[C@@H]1C[C@@H](n2cc(-c3ccc(F)cc3F)nn2)ON1C (racemic)
CC50 (human T-lymphocyte; 72 h): ≥ 250 µM

COc1ccc2c(c1)c1c(n2CO)CN2CCc3cc(OC)c(OCc4ccc(F)cc4)cc3C2C1 (stereo not drawn)
viability (HepG2; 10 µM; 24 h): 104%

NC1CCC(CC2CCC(NC(=O)c3cc4[nH]ccc4cc3Cl)CC2)CC1 (stereo not drawn)
viability (HEK-293T; 100 µM; 24 h): < 50%

N[C@@H](CC(=O)N1CCN(C(c2ccc(F)cc2)c2ccc(F)cc2)CC1)C(=O)N1Cc2ccccc2C1
viability (HEK-293T; ATP luminescence; 60 µM): 41%

CCOP(=O)(OCC)[C@@H]1C[C@@H](n2cc(Cn3cc(C)c(=O)[nH]c3=O)nn2)ON1C (racemic)
CC50 (human T-lymphocyte; 72 h): > 250 µM

O=C(NCCc1c[nH]c2ccc(F)cc12)c1cc2[nH]ccc2cc1Cl
viability (HEK-293T; 100 µM; 24 h): < 50%

CC[C@@H](C)[C@H](N)C(=O)N1Cc2ccccc2C1
viability (HEK-293T; ATP luminescence; 60 µM): 73%

COc1ccc(CCN2CCC(Nc3nc4ccccc4n3Cc3ccc(F)cc3)CC2)cc1
viability (HepG2; resazurin; 50 µM; 24 h): 20%

CCOP(=O)(OCC)[C@@H]1C[C@H](n2cc(Cn3ccc(=O)[nH]c3=O)nn2)ON1C (racemic)
CC50 (human T-lymphocyte; 72 h): > 250 µM

COc1cc2c(cc1O)[C@@H](Cc1ccc(O)cc1)[N+](C)(C)CC2
CC50 (Huh-7; MTT): > 318 µM
